Published values pooled from the literature.
Compare with care: the assays were run in different laboratories. In brackets after ≈: the same amount, converted by molar mass.

Structure (SMILES)	organism	test	system	setting	endpoint	result
CC1=NN(CNC(=O)c2ccccc2)C(=O)C1=NNn1c(-c2ccccc2)nc2ccccc2c1=O	Monascus purpureus	microbial growth, broth dilution	–	–	MIC	104 µM (≈ 49.8 µg/mL)
c1ccc(C2CCN(c3nc(-c4ccn[nH]4)nc4ccccc34)C2)nc1 (centres unmarked)	Trypanosoma cruzi	parasite growth, imaging	U2OS	intracellular, amastigote	IC50	14300 nM
O=C1NN=C(N=Cc2ccccc2O)C1=NNn1c(-c2ccccc2)nc2ccccc2c1=O	Monascus purpureus	microbial growth, broth dilution	–	–	MIC	111 µM (≈ 50 µg/mL)
O=C(N[C@@H](Cc1ccccc1)C(=O)c1cc(-c2ccccc2)no1)[C@H](Cc1ccccc1)NC(=O)N1CCOCC1 (mixture of isomers)	Trypanosoma cruzi	parasite growth	TULAHUEN	intracellular, amastigote	IC50	28000 nM
[H]/N=C(/N)N[C@H]1[C@H](O)[C@@H](O)[C@H](O[C@@H]2O[C@@H](C)[C@](O)(C=O)[C@H]2O[C@@H]2O[C@@H](CO)[C@H](O)[C@@H](O)[C@@H]2NC)[C@@H](N/C(N)=N\[H])[C@@H]1O	Mycobacterium tuberculosis	microbial growth, disc diffusion	ATCC25177	10 µg/disc, 12 days	inhibition zone	40 mm
O=C1NN=C(N=Cc2ccc(O)c(O)c2)C1=NNn1c(-c2ccccc2)nc2ccccc2c1=O	Monascus purpureus	microbial growth, broth dilution	–	–	MIC	53.5 µM (≈ 25 µg/mL)
Cn1cc(-c2nc(N3CCC(c4ccccn4)C3)c3ccccc3n2)cn1 (centres unmarked)	Trypanosoma cruzi	parasite growth, imaging	U2OS	intracellular, amastigote	IC50	2570 nM
Cc1cc2nc(C(=O)N3CCOCC3)cc(-c3ccccc3Cl)c2c(C)c1-c1ccncc1	Mycobacterium tuberculosis	microbial growth	H37RV	–	MIC90	15 µM (≈ 6.87 µg/mL)
N#Cc1cccc(-c2nc(N3CCC(c4ccccn4)C3)c3ccccc3n2)c1 (centres unmarked)	Trypanosoma cruzi	parasite growth, imaging	U2OS	intracellular, amastigote	IC50	6920 nM
CCOC(=O)c1c(NC(=O)c2ccccc2)sc2c1CCN(C(=O)OC(C)(C)C)C2	Mycobacterium tuberculosis	microbial growth, resazurin	H37RV	–	MIC	> 200 µM
CC(C)(Nc1nc(-c2ccccn2)nc2ccccc12)c1ccccn1	Trypanosoma cruzi	parasite growth, imaging	U2OS	intracellular, amastigote	IC50	1400 nM
CCCCNC(=O)c1c(N)sc2c1CCCC2	Mycobacterium tuberculosis	microbial growth, resazurin	H37RV	–	MIC	> 300 µM
O=[N+]([O-])c1ccc(-c2nc3cccc(O)c3[nH]2)o1	Staphylococcus haemolyticus	microbial killing	–	–	MBC	0.5 µg/mL (≈ 2.04 µM)
CCN1CCc2c(sc(N)c2C(=O)O)C1	Mycobacterium tuberculosis	microbial growth, resazurin	H37RV	–	MIC	> 400 µM
c1ccc(CNc2nc(-c3ccccn3)nc3ccccc23)cc1	Trypanosoma cruzi	parasite growth, imaging	U2OS	intracellular, amastigote	IC50	1400 nM
COc1ccccc1CNC(=O)c1cc(-c2ccccc2)sc1N	Mycobacterium tuberculosis	microbial growth, resazurin	H37RV	–	MIC	> 200 µM
COc1ccccc1-c1nc(N2CCC(c3ccccn3)C2)c2ccccc2n1 (centres unmarked)	Trypanosoma cruzi	parasite growth, imaging	U2OS	intracellular, amastigote	IC50	910 nM
CCOC(=O)c1c(NC(=O)c2cc(C(F)(F)F)cc(C(F)(F)F)c2)sc2c1CCN(C(=O)OC(C)(C)C)C2	Mycobacterium tuberculosis	microbial growth, resazurin	H37RV	7 days	MIC	> 100 µM
Cc1ccc2nc(-c3ccc(F)c(F)c3)c(CN3CCN(C4CCCCC4)CC3)n2c1	Trypanosoma cruzi	parasite growth	TULAHUEN	6 days, intracellular, amastigote	EC90	> 5000 nM
CCN1CCc2c(sc(N)c2C(=O)NCc2ccccc2OC)C1	Mycobacterium tuberculosis	microbial growth, resazurin	H37RV	–	MIC	> 200 µM
c1ccc(-c2nc(N3CCC(c4ccccn4)C3)c3ccccc3n2)nc1 (centres unmarked)	Trypanosoma cruzi	parasite growth, imaging	U2OS	intracellular, amastigote	IC50	1200 nM
CCOC(=O)c1c(NC(=O)c2ccccc2)sc2c1CCN(CC)C2	Mycobacterium tuberculosis	microbial growth, resazurin	H37RV	–	MIC	279 µM (≈ 100 µg/mL)
CC1=NN(CNc2ccc(C(=O)O)cc2)C(=O)C1=NNn1c(-c2ccccc2)nc2ccccc2c1=O	Monascus purpureus	microbial growth, broth dilution	–	–	MIC	101 µM (≈ 50 µg/mL)
